According to ChEMBL document CHEMBL1144727, “Fragment based design of new H4 receptor-ligands with anti-inflammatory properties in vivo” (J Med Chem, 2008):
Active and inactive are the calls of the source. No cut-off for these calls is given here.

Assays:
Histamine H4 receptor = Histamine H4 receptor (Homo sapiens, UniProt Q9H3N8); experiment: Displacement of [3H]histamine from human histamine H4 receptor expressed in HEK293T cells; assay type: cell-based, HEK-293T
Histamine H1 receptor [1] = target: T1, Histamine H1 receptor (Homo sapiens, UniProt P35367); experiment: Displacement of [3H]mepyramine from human histamine H1 receptor expressed in NIH3T3 cells at 10 uM; assay type: cell-based
T1 sequence (P35367 whole entry): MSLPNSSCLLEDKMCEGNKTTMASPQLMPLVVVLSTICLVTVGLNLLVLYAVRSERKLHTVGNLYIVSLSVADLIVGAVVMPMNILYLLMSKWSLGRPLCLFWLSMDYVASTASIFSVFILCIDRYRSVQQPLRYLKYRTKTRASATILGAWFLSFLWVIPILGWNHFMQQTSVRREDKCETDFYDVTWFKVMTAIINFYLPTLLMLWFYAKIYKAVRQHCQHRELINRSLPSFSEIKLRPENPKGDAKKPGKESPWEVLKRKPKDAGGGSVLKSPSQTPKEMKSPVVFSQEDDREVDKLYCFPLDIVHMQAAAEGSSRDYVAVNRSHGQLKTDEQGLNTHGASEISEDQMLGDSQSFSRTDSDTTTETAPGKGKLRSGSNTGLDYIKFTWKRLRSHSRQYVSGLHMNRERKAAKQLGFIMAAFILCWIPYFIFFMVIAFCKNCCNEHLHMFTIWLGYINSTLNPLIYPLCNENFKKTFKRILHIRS
In short: (§1)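 Single-point radioligand displacement at the human receptor, performed externally, with ligand at 10 μM. Reported as % inhibition of radioligand binding, measured in duplicate.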

[2] = target: Histamine H2 receptor (Homo sapiens) (UniProt P25021); experiment: Displacement of [3H]aminopotentidine from human histamine H2 receptor expressed in COS7 cells at 10 uM; assay type: cell-based; settings: COS-7; in short: as §1
Histamine H2 receptor (Homo sapiens), sequence (P25021 whole entry): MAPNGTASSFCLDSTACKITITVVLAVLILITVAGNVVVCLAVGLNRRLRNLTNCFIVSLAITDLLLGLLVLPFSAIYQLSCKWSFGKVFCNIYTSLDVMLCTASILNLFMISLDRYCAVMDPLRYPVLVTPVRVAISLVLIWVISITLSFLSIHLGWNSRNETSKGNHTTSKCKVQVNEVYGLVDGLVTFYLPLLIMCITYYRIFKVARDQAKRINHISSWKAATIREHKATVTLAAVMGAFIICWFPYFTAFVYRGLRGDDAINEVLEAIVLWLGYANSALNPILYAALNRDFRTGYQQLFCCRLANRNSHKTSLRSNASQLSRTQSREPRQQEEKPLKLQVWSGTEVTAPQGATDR

[3] = target: Histamine H3 receptor (Homo sapiens) (UniProt Q9Y5N1); experiment: Displacement of [3H]Nalpha-methyl-histamine from human histamine H3 receptor expressed in […] cells at 10 uM; assay type: cell-based; settings: SK-N-MC; in short: as §1
Histamine H3 receptor (Homo sapiens), sequence (Q9Y5N1 whole entry): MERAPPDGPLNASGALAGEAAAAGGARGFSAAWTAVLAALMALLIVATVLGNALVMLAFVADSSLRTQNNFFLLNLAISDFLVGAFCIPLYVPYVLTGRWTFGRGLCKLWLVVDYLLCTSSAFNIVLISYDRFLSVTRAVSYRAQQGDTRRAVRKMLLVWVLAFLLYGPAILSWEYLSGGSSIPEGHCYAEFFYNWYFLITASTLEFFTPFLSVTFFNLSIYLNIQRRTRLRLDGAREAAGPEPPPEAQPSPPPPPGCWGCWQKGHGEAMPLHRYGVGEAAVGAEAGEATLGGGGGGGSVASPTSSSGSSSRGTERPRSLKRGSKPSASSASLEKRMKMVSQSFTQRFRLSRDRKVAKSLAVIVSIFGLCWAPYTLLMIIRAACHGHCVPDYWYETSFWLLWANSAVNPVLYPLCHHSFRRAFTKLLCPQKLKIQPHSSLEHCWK

Rattus norvegicus [4] = experiment: Antiinflammatory activity in Wistar rat assessed as inhibition of carrageenan-induced paw edema at 10 mg/kg, sc after 2 hrs; assay type: functional, organism-based; parameters: dose 10 mg/kg
In short: (§2)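 Male Wistar rats (180–200 g), fasted; paw inflammation induced by subplantar injection of 0.1 mL 1% carrageenan in carboxymethylcellulose into left hind paw. Compound or vehicle (DMSO solution, freshly prepared) given s.c. at 0.1 mL per 100 g immediately before carrageenan. Paw volume by plethysmometer before injection and at 2, 4, 6 h; edema as % increase over preinjection value (=100). n = 6 per group.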

Rattus norvegicus [5] = experiment: Antiinflammatory activity in Wistar rat assessed as inhibition of carrageenan-induced paw edema at 10 mg/kg, sc after 6 hrs; assay type: functional, organism-based; parameters: dose 10 mg/kg; in short: as §2
Histamine H1 receptor [6] = target: T1, Histamine H1 receptor; experiment: Displacement of [3H]mepyramine from human histamine H1 receptor expressed in NIH3T3 cells; assay type: cell-based
Rattus norvegicus [7] = experiment: Antiinflammatory activity in Wistar rat assessed as inhibition of carrageenan-induced paw edema at 30 mg/kg, sc after 2 hr; assay type: functional, organism-based; parameters: dose 30 mg/kg; in short: as §2

Ki (Histamine H4 receptor) [nM]	Structure (SMILES)	further results
7410	CN1CCN(c2nc3ccccc3nc2NCc2ccccc2)CC1	–
2340	CN1CCN(c2nc3ccccc3nc2Oc2ccc(Cl)cc2)CC1	–
575	Cc1cccc(Oc2nc3ccccc3nc2N2CCN(C)CC2)c1	–
479	CN1CCN(c2nc3ccccc3nc2OCCc2ccccc2)CC1	–
269	CN1CCN(c2nc3ccccc3nc2OCc2cccc(Cl)c2)CC1	–
57.5	COc1nc2cc(Cl)c(Cl)cc2nc1N1CCN(C)CC1	–
3980	CN1CCN(c2nc3cc(Cl)c(Cl)cc3nc2CCc2ccccc2)CC1	–
1380	Cc1ccc(COc2nc3ccccc3nc2N2CCN(C)CC2)cc1	–
1170	CN1CCN(c2nc3cc(Cl)c(Cl)cc3nc2Oc2ccccc2)CC1	–
324	CN1CCN(c2nc3ccccc3nc2Oc2ccccc2)CC1	–
1700	CN1CCN(c2nc3ccccc3nc2Oc2ccc(Cl)c(Cl)c2)CC1	–
295	CN1CCN(c2nc3ccccc3nc2OCc2ccccc2)CC1	–
363	CN1CCN(c2nc3ccccc3nc2Sc2ccccc2)CC1	–
63.1	Cc1nc2cc(Cl)c(Cl)cc2nc1N1CCN(C)CC1	–
977	CN1CCCN(c2nc3cc(Cl)ccc3[nH]c2=O)CC1	–
10200	CN1CCN(c2nc3ccccc3nc2-c2ccccc2)CC1	–
229	CCOc1nc2ccccc2nc1N1CCN(C)CC1	–
2690	CCN1CCN(c2nc3ccccc3nc2Cc2ccccc2)CC1	–

Ki (Histamine H4 receptor) [nM]	Structure (SMILES)	further results
2190	Cc1ccc(Oc2nc3ccccc3nc2N2CCN(C)CC2)cc1	–
2290	CN1CCN(c2nc3ccccc3nc2OCc2ccc(Cl)cc2)CC1	–
13200	CN1CCN(c2nc3ccccc3nc2OC2CCCCC2)CC1	–
2950	CN1CCN(c2nc3ccccc3nc2OCc2cccnc2)CC1	–
1550	CN1CCN(c2nc3ccccc3nc2Oc2cccc(N(C)C)c2)CC1	–
3980	CN(C)CCCOc1nc2ccccc2nc1N1CCN(C)CC1	–
1290	CN1CCN(c2nc3ccccc3nc2Oc2cccnc2)CC1	–
4370	CN1CCN(c2nc3ccccc3nc2OCc2ccncc2)CC1	–
5.62	CN1CCN(c2nc3cc(Cl)c(Cl)cc3[nH]c2=O)CC1	inhibition (Histamine H1 receptor [1]): 7%; inhibition [2]: 42%; inhibition [3]: 64%; Activity (Rattus norvegicus [4]): Active; Activity (Rattus norvegicus [5]): Active
5750	CC(C)COc1nc2ccccc2nc1N1CCN(C)CC1	–
1580	CN1CCN(c2nc3ccccc3nc2Oc2ccc(F)cc2)CC1	–
39.8	CN1CCN(c2nc3ccccc3nc2Cc2ccccc2)CC1	inhibition (Histamine H1 receptor [1]): 86%; inhibition [2]: 62%; inhibition [3]: 26%; Ki (Histamine H1 receptor [6]): 741 nM; Activity (Rattus norvegicus [7]): Active
2340	COc1ccc(Oc2nc3ccccc3nc2N2CCN(C)CC2)cc1	–
708	COc1ccc(COc2nc3ccccc3nc2N2CCN(C)CC2)cc1	–
2510	CN1CCN(c2nc3ccccc3nc2C(F)(F)F)CC1	–
26.3	COc1nc2cc(Cl)ccc2nc1N1CCN(C)CC1	–
468	CN1CCN(c2nc3ccccc3nc2OCc2ccccn2)CC1	–
2950	CN1CCN(c2nc3ccccc3nc2OCCCCc2ccccc2)CC1	–

Structure (SMILES)	Ki (Histamine H4 receptor) [nM]	further results
CN1CCN(c2nccc3ccccc23)CC1	20400	–
CN1CCN(c2ccc3ccccc3n2)CC1	6920	–
COc1nc2ccccc2nc1N1CCN(C)CC1	339	–
Cc1nc2ccccc2nc1N1CCN(C)CC1	200	–
CN1CCN(c2nc3cc(Cl)ccc3[nH]c2=O)CC1	11.7	–
CN1CCN(c2nc3ccccc3[nH]c2=O)CC1	61.7	–
CN1CCN(c2ccc3cc(Cl)ccc3n2)CC1	589	–
CN1CCN(c2cnc3cc(Cl)ccc3n2)CC1	91.2	–
CN1CCN(c2nc3ccccc3nc2Cl)CC1	229	–
CN1CCN(c2cnc3ccccc3n2)CC1	891	–
